In brackets after ≈: the same amount, converted by molar mass. Bounds are passed on as bounds.

For five molecules, MIC results are on record in ChEMBL document CHEMBL1158537, “Antibacterial activities of aminoglycoside antibiotics-derived cationic amphiphiles. Polyol-modified neomycin B-, kanamycin A-, amikacin-, and neamine-based amphiphiles with potent broad spectrum antibacterial activity” (2010).

The subject of assay [1] is Escherichia coli. Description: Antibacterial activity against Escherichia coli CAN-ICU 63074 after 24 hrs by macrobroth dilution method. In kind it is functional. The following applies: CAN-ICU 63074, 24 h. The gist of the method: (§1)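 Broth macrodilution was run following CLSI methodology against ATCC reference strains and clinical isolates from the Canadian Intensive Care Unit (CAN-ICU) study, with Gram-positive and Gram-negative organisms tested. The value is the minimum inhibitory concentration, reported in μg/mL.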
In general terms: Dilution methods test growth across graded concentrations, often in twofold steps.

The test system of assay [2] is Escherichia coli. The assay is described as follows: Antibacterial activity against gentamicin-resistant Escherichia coli ATCC 6174 after 24 hrs by macrobroth dilution method. It counts as functional. The following applies: ATCC 6174, 24 h. Summed up:
(§2)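 Reference strains from the American Type Culture Collection were tested by broth macrodilution following CLSI methodology. The read-out was the minimum inhibitory concentration, reported in μg/mL. The same method was used for the Gram-positive and Gram-negative organisms.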

The next assay relates to Acinetobacter baumannii. The assay is described as follows: Antibacterial activity against Acinetobacter baumannii CAN-ICU 63169 after 24 hrs by macrobroth dilution method. In kind it is functional. The following applies: CAN-ICU 63169, 24 h. The gist of the method: as §1
Assay [3] has as its system Staphylococcus aureus. The assay is described as follows: Antibacterial activity against Staphylococcus aureus ATCC 29213 after 24 hrs by macrobroth dilution method. In kind it is functional. Particulars: ATCC 29213, 24 h. The gist of the method:
as §2

The test system of assay [4] is Pseudomonas aeruginosa. The assay is described as follows: Antibacterial activity against Pseudomonas aeruginosa CAN-ICU 62308 after 24 hrs by macrobroth dilution method. It counts as functional. The following applies: CAN-ICU 62308, 24 h. The gist of the method:
as §1

Assay [5] relates to Pseudomonas aeruginosa. Description: Antibacterial activity against Pseudomonas aeruginosa ATCC 27853 after 24 hrs by macrobroth dilution method. Particulars: ATCC 27853, 24 h. In kind it is functional. Summed up:
as §1

For assay [6], the system named is Staphylococcus aureus. Description: Antibacterial activity against methicillin-resistant Staphylococcus aureus ATCC 33592 after 24 hrs by macrobroth dilution method. It counts as functional. The following applies: ATCC 33592, 24 h. Summed up: as §2
Assay [7] relates to Staphylococcus epidermidis. The assay is described as follows: Antibacterial activity against methicillin-resistant Staphylococcus epidermidis ATCC 14990 after 24 hrs by macrobroth dilution method. It counts as functional. The following applies: ATCC 14990, 24 h.
A further assay has as its system Streptococcus pneumoniae. Description: Antibacterial activity against Streptococcus pneumoniae ATCC 49619 after 24 hrs by macrobroth dilution method. It counts as functional. The following applies: ATCC 49619, 24 h. Summed up: as §1
The test system of assay [8] is Stenotrophomonas maltophilia. Description: Antibacterial activity against Stenotrophomonas maltophilia CAN-ICU 62585 after 24 hrs by macrobroth dilution method. In kind it is functional. The following applies: CAN-ICU 62585, 24 h. Summed up: as §1
In assay [9] the test system is Escherichia coli. The assay is described as follows: Antibacterial activity against Escherichia coli ATCC 25922 after 24 hrs by macrobroth dilution method. In kind it is functional. The following applies: ATCC 25922, 24 h. Summed up: as §2
A further assay has as its system Klebsiella pneumoniae. Description: Antibacterial activity against Klebsiella pneumoniae ATCC 13883 after 24 hrs by macrobroth dilution method. Particulars: ATCC 13883, 24 h.
Assay [10] deals with Staphylococcus epidermidis. The assay is described as follows: Antibacterial activity against Staphylococcus epidermidis […] after 24 hrs by macrobroth dilution method. It counts as functional. Summed up:
as §1

As for `NC[C@@H]1O[C@H](O[C@H]2[C@@H](OC(=O)Nc3ccccc3)[C@H](O[C@@H]3[C@@H](OC(=O)Nc4ccccc4)[C@H](N)C[C@H](N)[C@H]3O[C@H]3O[C@H](CN)[C@@H](OC(=O)Nc4ccccc4)[C@H](OC(=O)Nc4ccccc4)[C@H]3N)O[C@@H]2COC(=O)Nc2ccccc2)[C@H](N)[C@@H](OC(=O)Nc2ccccc2)[C@@H]1OC(=O)Nc1ccccc1.O=C(O)C(F)(F)F`, the MIC (in general, the smallest concentration in the dilution series that meets the test's criterion for growth inhibition) against Escherichia coli [1] was determined as 16 µg/mL; in the assay with Escherichia coli [2], 16 µg/mL; against Acinetobacter baumannii it was 32 µg/mL; against Staphylococcus aureus [3] it was 1 µg/mL; against Pseudomonas aeruginosa [4], 128 µg/mL; with Pseudomonas aeruginosa [5] it was 256 µg/mL. Also, the MIC with Staphylococcus aureus [6] is 1 µg/mL; in [7] it was 0.5 µg/mL; with Streptococcus pneumoniae, 16 µg/mL; in assay [8] it was 4 µg/mL; against Escherichia coli [9], 32 µg/mL; in the assay on Klebsiella pneumoniae, 256 µg/mL. The molecule further gave an MIC in assay [10] of 0.5 µg/mL.

Regarding `NCC[C@H](O)C(=O)N[C@@H]1C[C@H](N)[C@@H](O[C@H]2O[C@H](CN)[C@@H](O)[C@H](O)[C@H]2O)[C@H](O)[C@H]1O[C@H]1O[C@H](CO)[C@@H](O)[C@H](N)[C@H]1O` [AMIKACIN], the MIC against Escherichia coli [1] came out at 32 µg/mL (≈ 54.6 µM); against Escherichia coli [2], 2 µg/mL (≈ 3.42 µM); in the assay on Acinetobacter baumannii it was 128 µg/mL (≈ 219 µM); in the assay with Staphylococcus aureus [3] it was 4 µg/mL (≈ 6.83 µM); in the assay with Pseudomonas aeruginosa [4] it was 128 µg/mL (≈ 219 µM); against Pseudomonas aeruginosa [5], 4 µg/mL (≈ 6.83 µM). The minimum inhibitory concentration (MIC) against Staphylococcus aureus [6] is 8 µg/mL (≈ 13.7 µM); in assay [7], 2 µg/mL (≈ 3.42 µM); in the assay with Streptococcus pneumoniae it was 8 µg/mL (≈ 13.7 µM); in assay [8] it was over 512 µg/mL; against Escherichia coli [9], 4 µg/mL (≈ 6.83 µM); in the assay on Klebsiella pneumoniae, 0.5 µg/mL (≈ 0.854 µM). Further, in [10], the MIC is 1 µg/mL (≈ 1.71 µM).

`NC[C@@H]1O[C@H](O[C@H]2[C@@H](O)[C@H](O[C@@H]3[C@@H](O)[C@H](N)C[C@H](N)[C@H]3O[C@H]3O[C@H](CN)[C@@H](O)[C@H](O)[C@H]3N)O[C@@H]2CO)[C@H](N)[C@@H](O)[C@@H]1O` [FRAMYCETIN]: the MIC stood at 8 µg/mL (≈ 13 µM) against Escherichia coli [2]; 64 µg/mL (≈ 104 µM) in the assay on Acinetobacter baumannii; 1 µg/mL (≈ 1.63 µM) against Staphylococcus aureus [3]; 512 µg/mL (≈ 833 µM) against Pseudomonas aeruginosa [4]; 512 µg/mL (≈ 833 µM) against Pseudomonas aeruginosa [5]; 256 µg/mL (≈ 416 µM) with Staphylococcus aureus [6]. For the same molecule, the MIC in assay [7] is 0.5 µg/mL (≈ 0.813 µM); in the assay on Streptococcus pneumoniae, 32 µg/mL (≈ 52.1 µM); in [8], over 512 µg/mL; against Escherichia coli [9], 4 µg/mL (≈ 6.51 µM); against Klebsiella pneumoniae it was 1 µg/mL (≈ 1.63 µM); in assay [10], 0.25 µg/mL (≈ 0.407 µM).

`CN(C)c1ccc(NC(=O)OC[C@H]2O[C@H](O[C@@H]3[C@@H](OC(=O)Nc4ccc(N(C)C)cc4)[C@H](O[C@H]4O[C@H](CN)[C@@H](OC(=O)Nc5ccc(N(C)C)cc5)[C@H](OC(=O)Nc5ccc(N(C)C)cc5)[C@H]4OC(=O)Nc4ccc(N(C)C)cc4)[C@@H](N)C[C@H]3N)[C@H](OC(=O)Nc3ccc(N(C)C)cc3)[C@@H](N)[C@@H]2OC(=O)Nc2ccc(N(C)C)cc2)cc1.O=C(O)C(F)(F)F`: the minimal inhibitory concentration (MIC) against Escherichia coli [1] is 256 µg/mL; in the assay with Escherichia coli [2], 256 µg/mL; against Acinetobacter baumannii, over 256 µg/mL; with Staphylococcus aureus [3] it was 16 µg/mL; against Pseudomonas aeruginosa [4] it was 256 µg/mL; in the assay on Pseudomonas aeruginosa [5], over 256 µg/mL. Moreover, the MIC in the assay with Staphylococcus aureus [6] is 32 µg/mL; in assay [7] it was 32 µg/mL; with Streptococcus pneumoniae, over 256 µg/mL; in assay [8] it was over 256 µg/mL; against Escherichia coli [9], 256 µg/mL; in the assay on Klebsiella pneumoniae it was over 256 µg/mL. Further, in assay [10], the minimal inhibitory concentration (MIC) turned out to be 16 µg/mL.

For the molecule `NC[C@@H]1O[C@@H](O[C@H]2[C@H](O)[C@@H](O[C@H]3O[C@H](CO)[C@@H](O)[C@H](N)[C@H]3O)[C@H](N)C[C@@H]2N)[C@@H](O)[C@H](O)[C@H]1O` [KANAMYCIN A], the MIC was 32 µg/mL (≈ 66 µM) against Escherichia coli [1]; 16 µg/mL (≈ 33 µM) against Escherichia coli [2]; 32 µg/mL (≈ 66 µM) with Acinetobacter baumannii; 4 µg/mL (≈ 8.26 µM) in the assay on Staphylococcus aureus [3]; over 512 µg/mL in the assay with Pseudomonas aeruginosa [4]; over 512 µg/mL against Pseudomonas aeruginosa [5]. In addition, the MIC against Staphylococcus aureus [6] was over 512 µg/mL; in [7], 128 µg/mL (≈ 264 µM); in the assay with Streptococcus pneumoniae it was 8 µg/mL (≈ 16.5 µM); in assay [8], over 512 µg/mL; against Escherichia coli [9], 8 µg/mL (≈ 16.5 µM); in the assay with Klebsiella pneumoniae, 1 µg/mL (≈ 2.06 µM). Also, inhibition of growth in assay [10] (MIC) required 2 µg/mL (≈ 4.13 µM).
